From ChEMBL document CHEMBL3351736, “A promising camptothecin derivative: Semisynthesis, antitumor activity and intestinal permeability” (Eur J Med Chem, 2014)
Active and inactive are the calls of the source. The calls are words filed in the database; no cut-off is given here.

How the values were obtained:
MDA-MB-231 [1] = assay: Induction of apoptosis in human MDA-MB-231 cells assessed as inhibition of DNA synthesis at 0.8 to 1.6 uM after 24 hrs by BrdU staining-based ELISA; assay type: functional, cell-based
Method in brief: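 BrdU colorimetric cell proliferation ELISA. Cells seeded at 25,000 per well, compounds added 24 h after seeding and incubated 24 h. Cells fixed and the immunoassay run per kit. Absorbance read at 370-492 nm over 3 intervals of 5 min; absorbance difference proportional to BrdU incorporation. Mean of three separate experiments in triplicate, compared with untreated control.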

Caco-2 [2] = assay: Induction of apoptosis in human Caco2 cells assessed as early apoptotic cells at 0.05 uM after 48 hrs by Annexin V/propidium iodide staining-based flow cytometric analysis (reference value: 0.72 +/- 0.03%); assay type: functional
A-375 [3] = assay: Cytotoxicity against human A375 cells after 24 hrs by MTT assay; assay type: functional, cell-based; settings: A-375, 24 h
Method in brief: (§1)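 Cells seeded at 25000 per well and held 24 h at 37 °C in 5% CO2. Medium was then renewed and compounds added at increasing concentrations (DMSO 0.1%, or water for topotecan) for 24 h. MTT solution (5 mg/mL) was added for 3 h at 37 °C, then absorbance read at 570 nm, corrected at 630 nm. IC50 in µM.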

[4] = Effective permeability from apical to basolateral side in human Caco2 cells at 50 uM after 15 to 90 mins by HPLC analysis; assay type: ADME, cell-based; settings: Caco-2, read-out: Peff
Method in brief: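 Caco-2 monolayers grown 19-22 days on polycarbonate transwell inserts (4.2 cm², 0.4 µm pore) at 37 °C, 5% CO2; TEER checked before and after each run. Compound added to donor side at 37 °C, 50 rpm. Receiver sampled at 15, 30, 60 and 90 min; donor sampled at start and end. HPLC analysis. Sodium azide, when used, placed on both sides. Three independent experiments.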

[5] = Efflux ratio of effective permeability from basolateral to apical side over apical to basolateral side in human Caco2 cells at 10 to 50 uM after 15 to 90 mins by HPLC analysis; assay type: ADME, cell-based; settings: Caco-2
Method in brief: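 Caco-2 monolayers (400,000 cells per polycarbonate transwell insert, 0.4 µm pores) grown in DMEM for 19-22 days at 37 °C and 5% CO2. TEER was checked before and after each run. Compound was placed on the donor side and buffer on the receiver side, in both apical-to-basal and basal-to-apical directions, at 37 °C with 50 rpm orbital shaking. Receiver samples were taken at 15, 30, 60 and 90 min with buffer replaced, and donor samples at start and end. Analysis was by HPLC; three independent experiments.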

Caco-2 [6] = assay: Induction of apoptosis in human Caco2 cells assessed as vital cells at 0.05 uM after 24 hrs by Annexin V/propidium iodide staining-based flow cytometric analysis (reference value: 96.67 +/- 1.02%); assay type: functional
Caco-2 [7] = assay: Induction of apoptosis in human Caco2 cells assessed as late apoptotic cells at 0.5 uM after 48 hrs by Annexin V/propidium iodide staining-based flow cytometric analysis (reference value: 2.20 +/- 0.77%); assay type: functional
[8] = Effective permeability in Wistar rat small intestine at 50 uM measured after 5 mins in every 5 min interval up to 30 mins; assay type: ADME, tissue-based; settings: not told, read-out: Peff
Method in brief: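 In situ intestinal perfusion in male Wistar rats fasted 2 h with water allowed. Anaesthesia with diazepam (1.67 mg/kg), ketamine (50 mg/kg) and atropine (1 mg/kg); animals kept at 37 °C. Perfusate sampled every 5 min from 5 to 30 min; absorption rate constant and Peff derived.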

MDA-MB-231 [9] = assay: Induction of apoptosis in human MDA-MB-231 cells assessed as inhibition of DNA synthesis after 24 hrs by BrdU staining-based ELISA; assay type: functional, cell-based
Method in brief: (§2)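 Cells seeded at 25,000/well; compounds added 24 h after seeding at a range of concentrations and incubated 24 h. Cells fixed, then colorimetric BrdU-incorporation ELISA. Absorbance read at 370-492 nm over 3 intervals of 5 min. Mean of three separate experiments with triplicate samples.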

HeLa [10] = assay: Cytotoxicity against human HeLa cells after 24 hrs by MTT assay; assay type: functional, cell-based; method in brief: as §1
Jurkat = assay: Cytotoxicity against human Jurkat cells after 24 hrs by MTT assay; assay type: functional, cell-based; method in brief: as §1
A-375 [11] = assay: Induction of apoptosis in human A375 cells assessed as p53 phosphorylation at Ser15 by Western blotting analysis; assay type: functional, cell-based
Method in brief: (§3)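 Cells treated 24 h. About 10^6 cells lysed on ice 15 min in Hepes pH 7.4/Triton X-100 buffer with phosphatase and protease inhibitors, then spun 13,000 × g. 30 µg protein run on 12% SDS-PAGE and blotted to nitrocellulose. Primary anti-phospho-p53 (Ser15) and anti-p53 at 1:1000 for 2 h at room temperature, then HRP secondary and ECL densitometry. Results referred to untreated control.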

A-375 [12] = assay: Induction of apoptosis in human A375 cells assessed as inhibition of DNA synthesis after 24 hrs by BrdU staining-based ELISA; assay type: functional, cell-based; method in brief: as §2
Caco-2 [13] = assay: Induction of apoptosis in human Caco2 cells assessed as vital cells at 0.5 uM after 48 hrs by Annexin V/propidium iodide staining-based flow cytometric analysis (reference value: 96.67 +/- 1.02%); assay type: functional
Caco-2 [14] = assay: Induction of apoptosis in human Caco2 cells assessed as necrotic cells at 0.05 uM after 48 hrs by Annexin V/propidium iodide staining-based flow cytometric analysis (reference value: 0.41 +/- 0.02%); assay type: functional
HeLa [15] = assay: Induction of apoptosis in human HeLa cells assessed as inhibition of DNA synthesis after 24 hrs by BrdU staining-based ELISA; assay type: functional, cell-based; method in brief: as §2
Caco-2 [16] = assay: Induction of apoptosis in human Caco2 cells assessed as early apoptotic cells at 0.5 uM after 48 hrs by Annexin V/propidium iodide staining-based flow cytometric analysis (reference value: 0.72 +/- 0.03%); assay type: functional
MDA-MB-231 [17] = assay: Induction of apoptosis in human MDA-MB-231 cells assessed as p53 phosphorylation at Ser15 by Western blotting analysis; assay type: functional, cell-based; method in brief: as §3
Caco-2 [18] = assay: Induction of apoptosis in human Caco2 cells assessed as late apoptotic cells at 0.05 uM after 48 hrs by Annexin V/propidium iodide staining-based flow cytometric analysis (reference value: 2.20 +/- 0.77%); assay type: functional
Caco-2 [19] = assay: Induction of apoptosis in human Caco2 cells assessed as necrotic cells at 0.05 uM after 24 hrs by Annexin V/propidium iodide staining-based flow cytometric analysis (reference value: 0.41 +/- 0.02%); assay type: functional
MDA-MB-231 [20] = assay: Cytotoxicity against human MDA-MB-231 cells after 24 hrs by MTT assay; assay type: functional, cell-based; settings: MDA-MB-231, 24 h; method in brief: as §1
Caco-2 [21] = assay: Induction of apoptosis in human Caco2 cells assessed as necrotic cells at 0.5 uM after 24 hrs by Annexin V/propidium iodide staining-based flow cytometric analysis (reference value: 0.41 +/- 0.02%); assay type: functional
Caco-2 [22] = assay: Induction of apoptosis in human Caco2 cells assessed as early apoptotic cells at 0.05 uM after 24 hrs by Annexin V/propidium iodide staining-based flow cytometric analysis (reference value: 0.72 +/- 0.03%); assay type: functional
Caco-2 [23] = assay: Induction of apoptosis in human Caco2 cells assessed as late apoptotic cells at 0.5 uM after 24 hrs by Annexin V/propidium iodide staining-based flow cytometric analysis (reference value: 2.20 +/- 0.77%); assay type: functional

Q: For `CC[C@@]1(O)C(=O)OCc2c1cc1n(c2=O)Cc2cc3c(CN(C)C)c(O)ccc3nc2-1.Cl` [TOPOTECAN HYDROCHLORIDE], which Activity (MDA-MB-231 [1]) is on record?
A: The Activity was “Active”.

Q: And the Activity (Caco-2 [2])?
A: Its Activity is 2.36%.

Q: And the IC50 (A-375 [3])?
A: The IC50 was 162 nM.

Q: What about the Papp A→B at 50 µM [4] of the same compound?
A: Its Papp A→B at 50 µM is 1.77 ×10⁻⁶ cm/s.

Q: And the efflux ratio at up to 50 µM [5]?
A: Its efflux ratio at up to 50 µM is greater than 1.

Q: And the Activity (Caco-2 [6])?
A: The Activity was 71.4%.

Q: And the Activity (Caco-2 [7])?
A: The Activity was 53.12%.

Q: What about the Papp at 5 min, 50 µM [8] of the same compound?
A: The Papp at 5 min, 50 µM was 55.8 ×10⁻⁶ cm/s.

Q: And the inhibition (MDA-MB-231 [9])?
A: Its inhibition is “Dose-dependent effect”.

Q: What about the IC50 (HeLa [10]) of the same compound?
A: Its IC50 is 380 nM.

Q: What about the IC50 (Jurkat) of the same compound?
A: The IC50 was 127 nM.

Q: And the Activity (A-375 [11])?
A: Its Activity is “Active”.

Q: And the inhibition (A-375 [12])?
A: The inhibition was “Dose-dependent effect”.

Q: And the Activity (Caco-2 [13])?
A: The Activity was 38.26%.

Q: And the Activity (Caco-2 [14])?
A: The Activity was 2.36%.

Q: What about the inhibition (HeLa [15]) of the same compound?
A: The inhibition was “Dose-dependent effect”.

Q: What about the Activity (Caco-2 [16]) of the same compound?
A: The Activity was 5.74%.

Q: What about the Activity (MDA-MB-231 [17]) of the same compound?
A: Its Activity is “Active”.

Q: What about the Activity (Caco-2 [18]) of the same compound?
A: The Activity was 48.06%.

Q: What about the Activity (Caco-2 [19]) of the same compound?
A: Its Activity is 3.64%.

Q: What about the IC50 (MDA-MB-231 [20]) of the same compound?
A: Its IC50 is 473 nM.

Q: And the Activity (Caco-2 [21])?
A: Its Activity is 8.54%.

Q: What about the Activity (Caco-2 [22]) of the same compound?
A: The Activity was 5.42%.

Q: And the Activity (Caco-2 [23])?
A: Its Activity is 33.98%.
